Measured values as given in ChEMBL document CHEMBL1141647, “Novel ofloxacin derivatives: synthesis, antimycobacterial and toxicological evaluation” (Bioorg Med Chem Lett, 2008).
pIC50: −log10 of the molar value. In brackets after ≈: the same amount, converted by molar mass.

Tests used:
Vero = test: Cytotoxicity against african green monkey Vero cells after 72 hrs by MTT assay; type: cell-based; conditions: Chlorocebus sabaeus
Outline: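 Vero cells exposed for 72 h; tested up to 62.5 µg/mL. Viability was read as cellular conversion of MTT to formazan, and IC50 was reported in µM.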

[1] = test system: Mycolicibacterium smegmatis; test: Antimycobacterial activity against Mycobacterium smegmatis ATCC 14468 by agar dilution method; type: functional
Outline: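 MC² (M. smegmatis) growth inhibition; MIC99 taken as the lowest concentration giving complete inhibition of bacterial growth, in µM.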

[2] = test system: Mycobacterium tuberculosis; test: Antimycobacterial activity against Mycobacterium tuberculosis H37Rv by agar dilution method; type: functional
Outline: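 MIC99 was taken as the lowest concentration giving complete inhibition of bacterial growth.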

[3] = test system: Mycobacterium tuberculosis; test: Antimycobacterial activity against Mycobacterium tuberculosis ATCC 35801 infected CD1 mouse lungs assessed as viable organisms at 25 mg/kg, ip after 35 days relative to control; type: functional; conditions: route intraperitoneal
Outline: (§1)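 CD-1 mice infected intravenously with M. tuberculosis ATCC 35801; intraperitoneal treatment started 10 days after inoculation and continued for 10 days. At 35 days postinfection, spleens and right lungs were removed aseptically and viable organisms counted (log CFU). Counts were compared with vehicle-treated controls.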

[4] = test system: Mycobacterium tuberculosis; test: Antimycobacterial activity against Mycobacterium tuberculosis ATCC 35801 infected CD1 mouse spleen assessed as viable organisms at 25 mg/kg, ip after 35 days relative to control; type: functional; conditions: route intraperitoneal; outline: as §1

In the case of `NNC(=O)c1ccncc1` [ISONIAZID], the pIC50 (Vero) was < 3.34, the MIC99 [1] was 45.6 µM (≈ 6.25 µg/mL) and the MIC99 [2] was 0.36 µM (≈ 0.0494 µg/mL). For the same molecule, the Log10 cfu [3] was 5.86 and the Log10 cfu [4] was 4.71.
